Compound activity (PubChem BioAssay)
An excerpt weighted towards active compounds, which were near 4.9% of everything screened.
STAT3 activator: activators of IL-6 induced STAT3 signaling | U3A cells, IL-6 STAT3-luciferase reporter, luminescence; 100% = signal with IL-6 EC80 alone | activation (% of control), % at 5.6 µM | 0.91% of 190,000 active | AID 871;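 active means activation above the screen-wide mean of compound activation plus 3 SD, cut at about 130% in these data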
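Material: STAT3-luciferase reporter U3A cells; Probe or stimulus: IL-6 (33 ng/mL); Incubation: compound pre-incubation 1 h before IL-6, then 6 h stimulation at 37 °C; Technique: luminescence from STAT3-driven luciferase reporter; Evaluation: % activation versus median of IL-6-stimulated wells; Controls: IL-6-only high control.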
STAT3 inh: STAT3 signaling inhibition. U3A cells, IL-6 STAT3-luciferase reporter, luminescence; host cell line lacks STAT1. inhibition, % at 5.5 µM. 0.89% of 190,000 active;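 active means inhibition above the mean inhibition across all screened compounds plus 3 SD, cut at about 44% in these data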
STAT1 blocker: STAT1 signaling inhibition; NIH 3T3 STAT1-luciferase reporter, IFN-gamma, luminescence; inhibition, % at 5.5 µM; 0.35% of 200,000 active; AID 920;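 active means inhibition above a set limit, the mean inhibition across all tested compounds plus 3 SD, cut at about 34% in these data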
NF-kB expr up: raises NF-kB expression in human neuronal cells; NF-kB reporter expression; stronger effect = higher value; fold change at 12.5 µM; 1.6% of 190,000 active; in the data active means fold change above about 3.3
APP 5'UTR act: activates APP 5'UTR luciferase reporter. 1% of 190,000 active. SH-SY5Y APP 5'UTR luciferase reporter, luminescence; zero percent = DMSO vehicle wells. activation, % at 2 µM. AID 1276;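 active means activation above a set limit, based on mean plus 3 SD of controls, cut at about 140% in these data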
STAT1 activator: increases IFN-gamma driven STAT1 reporter signal. NIH 3T3 STAT1-luciferase reporter, luminescence; 100% = IFN-gamma alone, no compound. activation (% of control), % at 5.5 µM. 2.6% of 200,000 active. AID 932;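 active means activation above the screen-wide mean activation plus 3 SD, cut at about 130% in these data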
Each line names hits and unclear results; the compound was inactive in the other large screens.

Cc1nnc(NC(=O)c2ccc3ccccc3n2)s1	STAT3 activator 136.2, STAT1 activator 138.2
CC(=O)Nc1cccc(-c2csc(N)n2)c1	none (no result: NF-kB expr up)
O=C1c2ccccc2C(=O)N1CCSc1ccccc1	STAT1 activator 138
O=C(OCC(=O)N1CCN(c2ccccc2)CC1)c1ccc[n+]([O-])c1	none
Cc1ccc2c(c1)NCC(C(=O)NCc1ccccc1)O2 (configuration not stated)	none
COc1ccc(C(=O)C2CCCN(C(=O)c3cccnc3SC)C2)c(C)c1 (configuration not stated)	none
Cc1cc(NC(=O)c2cccs2)ncc1NC(=O)c1cccc(F)c1	none
Cc1cc(C)nc(N/C(=N\S(=O)(=O)Cc2ccccc2)Nc2ccc(F)c(Cl)c2)n1	none
FC(F)(F)c1nnc2ccc(Sc3ccccn3)nn12	none
CCc1ccc2oc(-c3cc(N)ccc3O)nc2c1	NF-kB expr up 4.02, APP 5'UTR act 186.9
O=C(c1ccccc1)c1cccc(NC(=O)c2ccco2)c1	STAT1 activator 129
COc1cc(N2CCCC2)c(OC)cc1/C=c1/sc2nc3ccccc3n2c1=O	none
Cn1c(Cl)c(C(=O)Nc2ccc(Cl)cc2)c2ccccc21	STAT3 activator 155
COc1ccccc1N(C(=O)c1cncc(Br)c1)c1nc(-c2ccc(C)cc2)cs1	none
CCCCN1C(=O)C(=Nc2cccc3cnccc23)c2ccccc21	none
Cc1cc(C(=O)N/N=C/c2ccc[nH]2)no1	none
Cc1ccc2c(Cl)c(C(=O)Nc3cccnc3)sc2c1	APP 5'UTR act 168.6
CN1C(=O)NC(c2cccc(O)c2)C(C(=O)c2cccs2)C1(O)C(F)(F)F (configuration not stated)	APP 5'UTR act 135
O=C(c1ccc2ccccc2c1)N1CCN(c2ccc(O)cc2)CC1	NF-kB expr up 4.1
Cn1ccnc1SCC(=O)Nc1ccc2ccccc2c1	NF-kB expr up 4.4, STAT1 activator 140
NS(=O)(=O)c1ccc(N=Nc2c(O)ccc3ccccc23)cc1	STAT1 activator 132
COC(/C=C/Nc1ccc(C)cc1)=C(C#N)C#N	STAT3 activator 135.8
COc1ccc(CCNc2ncnc3c2oc2ccccc23)cc1OC	STAT3 inh 80
CN(C)c1ccc(NC(=O)CCCc2ccccc2)cc1	NF-kB expr up 5.41, APP 5'UTR act 150.3, STAT1 activator 138.2
CCc1cc(C(=O)NNC(=S)Nc2ccccc2C)cs1	NF-kB expr up 4.28
CCCNC(=O)c1oc2ccc3c(c2c1C)C(=O)CC(C)(C)O3	NF-kB expr up 5.1, APP 5'UTR act 190, STAT1 activator 145
CCN(CC)CCn1c(NCc2cc(OC)ccc2OC)nc2ccccc21	none
Nc1cc(-c2nc3ncccc3o2)ccc1Cl	STAT1 activator 129.9
COc1cc([N+](=O)[O-])ccc1N=Nc1c(N)[nH]n(-c2ccccc2)c1=O	none
CCc1cc2c(=O)n(CC(C)C)cnc2s1	none
O=C(CNC(=O)c1ccccc1F)OCc1nc2ccccc2s1	none
CS(=O)(=O)Nc1cccc(C2=NN(S(=O)(=O)c3ccccc3)C(c3ccco3)C2)c1 (configuration not stated)	none
Cc1ccc(/C(N)=N/OC(=O)CSc2ccccc2)cc1	APP 5'UTR act 180, STAT1 activator 130
O=C(Nc1ccc(S(=O)(=O)N2CCCCC2)cc1)c1ccc(CN2CCc3ccccc3C2)cc1	STAT3 inh 87
Cc1ccc(S(=O)(=O)N2CCOCC2)cc1NC(=O)CSc1nnnn1C	none
CCOC(=O)c1nn(-c2ccc(Br)cc2)cc1C(=O)c1cccc2ccccc12	NF-kB expr up 6.4
O=C(Nc1cccc([N+](=O)[O-])c1)c1[nH]ncc1Cl	STAT1 activator 134
N#CCCn1cc(/C=N/NC(N)=S)c(-c2ccc(-c3ccccc3)cc2)n1	none
Cc1ccc(C(=O)Oc2oc(-c3ccco3)nc2C=Nc2ccccc2)cc1	STAT1 activator 139
O=C(CNC(=O)c1ccccc1)OCc1nc2ccccc2s1	STAT3 activator 136, STAT1 activator 139
Cc1ccc(NC(=O)c2cc3ccccc3oc2=O)cc1S(=O)(=O)N(C)C	STAT3 inh 100, STAT1 blocker 58
O=C(Nc1ccc(N2CCOCC2)c(Cl)c1)c1ccc(Br)o1	STAT1 activator 140
O=C(Nc1nc(-c2ccc(Cl)s2)cs1)c1ccco1	STAT1 activator 129.5
c1ccc(-c2cn3c(n2)-c2ccccc2C3)cc1	NF-kB expr up 3.9, APP 5'UTR act 152
CCNC(=S)NNC(=O)CCn1cc(C)cn1	none
CC1=C(C(=O)OC(C)C)C(c2cncc(-c3ccc(F)cc3)c2)C(C#N)=C(N)O1 (configuration not stated)	none
COc1cccc(CN2CCNC(=O)C2CC(=O)NCCOc2cccnc2)c1 (configuration not stated)	none
Cc1ccc(C(=O)Nc2ccc(S(=O)(=O)N3CCOCC3)cc2)cc1	none
Cc1cccc(N2CCN(C(=O)N3CCOCC3)CC2)c1C	none
CC1CCN(C(=O)Cn2nnc(-c3cccs3)n2)CC1	STAT1 activator 128.7
CC12CN3CC(C)(CN(C1)C3c1c[nH]c3ccccc13)C2=O (configuration not stated)	none
Cn1cnnc1SCC(=O)Nc1ccc(OCc2ccccc2)cc1	none
C/C(=N\NC(=O)c1cccc(N/N=C(\C)c2cc(O)ccc2O)c1)c1cc(O)ccc1O	none
CCNc1nc(C)c2cc(Br)c(=O)n(CC)c2n1	STAT1 activator 139
COc1ccc(/C=N/NC(=O)c2ccoc2C)cc1OC	STAT1 activator 132.1
COC(=O)c1cnn(-c2nc(OC)cc(OC)n2)c1C	none
O=C(Cc1ccccc1)NN1C(=O)/C(=C/c2ccccc2C(=O)O)SC1=S	none
CC(C)N=C(NS(=O)(=O)c1ccc(Br)cc1)c1ccc(Cl)cc1	none (no result: NF-kB expr up)
Cc1nn(C(=O)c2ccco2)c(C)c1Br	none
Cc1ccc(O)c(NC(=O)CCCC(=O)O)c1	none
Cc1ccc(C(=O)Oc2cccc(-n3cnnn3)c2)cc1	STAT1 activator 135
CCCn1c(=O)[nH]c(=O)c2c1nc(-c1cccs1)n2CCOC	none
Cc1ccc(-n2c(C)cc(C(=O)COC(=O)c3c(C)noc3C)c2C)cc1	NF-kB expr up 3.5, STAT1 activator 129
Cc1ccc(Cn2cnc3ccccc32)cc1C	none
O=C(Cc1ccccc1)Nc1ccc(NC(=O)c2ccco2)nc1	STAT1 activator 136.0
O=C(Nc1cccc(NC(=O)C2C3CC4OC(=O)C2C4C3)c1)c1ccccc1 (configuration not stated)	none
CC(C)COc1ccc(C(=O)Nc2ccc(SC(F)F)cc2)cc1	none
